Results on 18 molecules are retold here after ChEMBL document CHEMBL1149468, “Pyridobenzodiazepines: a novel class of orally active, vasopressin V2 receptor selective agonists” (Bioorg Med Chem Lett, 2006).

Assay [1] has as its system Rattus norvegicus. Kind of assay: Antidiuretic effect measured as increase in osmolality over control in water-loaded Sprague-Dawley rat at 10 mg/kg, po. The format is functional, Urine. The method, boiled down:
(§1)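 Conscious water-loaded rats dosed orally; 30 min later stomachs gavaged with deionized water, 30 mL/kg. Urine collected over 4 h for volume; osmolality by cryoscopic osmometer; Na+, K+, Cl- by ion-selective electrodes. Expressed as percent change versus control at the stated dose (screening dose 10 mg/kg po).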

Assay [2] has as its system Rattus norvegicus. The experiment in a line: Antidiuretic effect measured as decrease in urine volume over control in water-loaded Sprague-Dawley rat at 10 mg/kg, po. As to conditions: for Activity: dose 10 mg/kg; for ED50: Rattus norvegicus, Sprague-Dawley, Urine. Also on record: Activity: scale not given: the % may be the effect or the level left. The format is functional. In a few lines:
as §1

Assay [3] concerns the target T1, Vasopressin V2 receptor (Homo sapiens, UniProt P30518). The experiment in a line: Displacement of [3H]AVP from human V2 receptor transfected in LV2 cells at 300 nM. The format is cell-based. The method, boiled down: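 Inhibition of [3H]AVP binding to membranes of LV2 cells transfected with human V2 receptors, reported as percent inhibition at 300 nM.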
The target in a further assay is T2, Oxytocin receptor (Rattus norvegicus, UniProt P70536).
T2 sequence (P70536 whole entry): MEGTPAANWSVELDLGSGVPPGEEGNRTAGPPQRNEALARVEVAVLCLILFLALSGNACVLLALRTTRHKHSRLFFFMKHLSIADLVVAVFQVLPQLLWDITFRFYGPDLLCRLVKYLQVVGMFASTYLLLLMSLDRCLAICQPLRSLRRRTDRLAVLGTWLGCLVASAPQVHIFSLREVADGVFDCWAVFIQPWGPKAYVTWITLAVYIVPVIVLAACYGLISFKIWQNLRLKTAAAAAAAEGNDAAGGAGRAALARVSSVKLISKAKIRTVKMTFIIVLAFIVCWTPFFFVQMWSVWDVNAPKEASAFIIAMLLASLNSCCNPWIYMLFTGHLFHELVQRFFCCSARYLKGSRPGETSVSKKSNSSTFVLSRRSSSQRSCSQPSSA
Kind of assay: Antagonism of OT-induced response at OT receptor in rat uterine strips. The format is functional.

Assay [4] addresses T1, Vasopressin V2 receptor. Kind of assay: Displacement of [3H]AVP from human V2 receptor transfected in LV2 cells. The format is cell-based. The method, boiled down:
(§2)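 Inhibition of [3H]AVP binding to membranes from CHO cells expressing human V1a receptors or from LV2 cells transfected with human V2 receptors; IC50 values are means of two to five (or three) experiments.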

Assay [5] concerns the target T3, Vasopressin V1a receptor (Homo sapiens, UniProt P37288). Kind of assay: Displacement of [3H]AVP from human V1a receptor expressed in CHO cells. The format is cell-based. In a few lines: as §2
Target sequence in this assay (P37288 whole entry): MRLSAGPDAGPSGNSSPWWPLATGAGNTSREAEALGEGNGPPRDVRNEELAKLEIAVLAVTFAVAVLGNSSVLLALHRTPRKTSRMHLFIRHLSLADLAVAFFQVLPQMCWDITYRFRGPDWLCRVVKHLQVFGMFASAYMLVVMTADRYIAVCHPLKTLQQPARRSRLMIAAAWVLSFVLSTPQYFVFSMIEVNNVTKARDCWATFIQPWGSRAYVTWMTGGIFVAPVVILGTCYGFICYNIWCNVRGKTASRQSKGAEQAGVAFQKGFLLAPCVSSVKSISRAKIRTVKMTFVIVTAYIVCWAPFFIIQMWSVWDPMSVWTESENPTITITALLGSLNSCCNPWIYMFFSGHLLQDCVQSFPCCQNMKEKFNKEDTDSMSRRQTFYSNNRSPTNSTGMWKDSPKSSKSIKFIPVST
Assay [6] deals with T1, Vasopressin V2 receptor. Kind of assay: Binding to human V2 receptor expressed in LV2 cells by cAMP production. The format is functional, cell-based.
In assay [7] the target is T3, Vasopressin V1a receptor. Kind of assay: Displacement of [3H]AVP from human V1a receptor expressed in CHO cells at 1 uM. The format is cell-based.
Target sequence in this assay (P37288 whole entry, looked up): as the sequence (P37288 whole entry) above
Assay [8] concerns the target T3, Vasopressin V1a receptor. The experiment in a line: Displacement of [3H]AVP from human V1a receptor expressed in CHO cell membrane at 10 uM. The format is cell membranes.
Target sequence in this assay (P37288 whole entry, looked up): as the sequence (P37288 whole entry) above
Assay [9] addresses Vasopressin V1a receptor (Rattus norvegicus, UniProt P30560). Kind of assay: Antagonism of AVP-induced response at V1a receptor in isolated rat tail arteries. The format is functional, tissue-based.
The target in assay [10] is Vasopressin V1a receptor (Rattus norvegicus) (UniProt P30560). The experiment in a line: Agonist activity at V1a receptor indicated by production of contractions in rat tail arteries. The format is functional, tissue-based.
Assay [11] concerns the target T4, Oxytocin receptor (Rattus norvegicus) (UniProt P70536).
T4 sequence (whole entry): T2 sequence (P70536 whole entry)
The experiment in a line: Agonist activity at OT receptor indicated by production of contractions in rat uterine strips. The format is functional.

The target in assay [12] is T3, Vasopressin V1a receptor. The experiment in a line: Displacement of [3H]AVP from human V1a receptor expressed in CHO cells at 0.1 uM. The format is cell-based.
Target sequence in this assay (P37288 whole entry, looked up): as the sequence (P37288 whole entry) above

pEC50, pIC50: −log10 of the molar value. Calls of active or inactive are those of the source. No cut-off for these calls is given here. Bridge positions count the residues as written; N and C are the ends. Square brackets hold non-standard residues; d marks the D form. Peptide text beside a SMILES is read from it. Orn = NCCC[C@H](N)C(=O)O; Mpa = O=C(O)CCS A value given as a limit tells only on which side of the number the result lay.

T1 sequence (P30518 whole entry): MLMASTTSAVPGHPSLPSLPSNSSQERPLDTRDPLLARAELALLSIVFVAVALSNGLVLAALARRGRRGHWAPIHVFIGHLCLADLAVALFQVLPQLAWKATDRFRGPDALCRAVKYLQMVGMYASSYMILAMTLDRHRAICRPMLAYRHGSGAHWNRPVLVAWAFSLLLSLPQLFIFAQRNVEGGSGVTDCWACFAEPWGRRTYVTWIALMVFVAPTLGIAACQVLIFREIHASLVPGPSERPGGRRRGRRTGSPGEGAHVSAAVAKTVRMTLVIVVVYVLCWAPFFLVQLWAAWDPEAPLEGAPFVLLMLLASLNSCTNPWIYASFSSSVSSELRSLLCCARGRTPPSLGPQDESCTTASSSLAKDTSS
Vasopressin V1a receptor (Rattus norvegicus, UniProt P30560), sequence (P30560 whole entry): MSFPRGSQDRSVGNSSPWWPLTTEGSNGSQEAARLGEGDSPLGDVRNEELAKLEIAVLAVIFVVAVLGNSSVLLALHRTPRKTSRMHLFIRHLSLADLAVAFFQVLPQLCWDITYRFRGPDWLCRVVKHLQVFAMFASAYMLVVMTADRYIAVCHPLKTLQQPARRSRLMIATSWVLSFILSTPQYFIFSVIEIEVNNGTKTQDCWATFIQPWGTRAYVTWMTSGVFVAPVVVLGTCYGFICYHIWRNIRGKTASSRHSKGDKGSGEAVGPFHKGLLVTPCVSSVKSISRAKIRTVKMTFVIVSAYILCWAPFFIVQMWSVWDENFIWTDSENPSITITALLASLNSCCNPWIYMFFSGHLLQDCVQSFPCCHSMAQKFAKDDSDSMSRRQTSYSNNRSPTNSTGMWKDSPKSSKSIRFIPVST
Vasopressin V1a receptor (Rattus norvegicus), sequence (P30560 whole entry, looked up): as the sequence (P30560 whole entry) above

For the molecule `Cc1n[nH]c(-c2ccc(C(=O)N3Cc4cccnc4Nc4ccccc43)c(Cl)c2)n1`, the Activity in the assay on Rattus norvegicus [1] stood at 516%; in the assay on Rattus norvegicus [2] it was 86%.

Take `CC(C)(C)c1ccn(-c2ccc(C(=O)N3Cc4cccnc4Nc4ccccc43)c(C(F)(F)F)c2)n1`: the Activity in the assay with Rattus norvegicus [1] is -7%; with Rattus norvegicus [2] it was 6%. Further, the inhibition at Vasopressin V2 receptor [3] came to 26%.

For `CCOc1ccc(C[C@H]2NC(=O)CCSSC[C@@H](C(=O)N3CCC[C@H]3C(=O)N[C@@H](CCCN)C(=O)NCC(N)=O)NC(=O)[C@H](CC(N)=O)NC(=O)[C@H]([C@@H](C)O)NC(=O)[C@H]([C@@H](C)CC)NC2=O)cc1` [ATOSIBAN] ([Mpa][dY](Et)ITNCP[Orn]G-NH2; disulfide 1-6), the pIC50 against Oxytocin receptor was 7.92.

`CN1c2ccccc2N(C(=O)c2ccc(-c3ccn(C)n3)cc2Cl)Cc2cccnc21`: the Activity with Rattus norvegicus [1] was -11%; with Rattus norvegicus [2] it was 10%.

Regarding `Cn1ccc(-c2ccc(C(=O)N3Cc4cccnc4Nc4ccccc43)c(Cl)c2)n1`, the Activity in the assay on Rattus norvegicus [1] was determined as 134%; with Rattus norvegicus [2] it was 76%. Moreover, the results for the pIC50 at Vasopressin V2 receptor [4] and at Vasopressin V1a receptor [5] were 6.74 and 5.75, respectively.

In the case of `Cc1ccn(-c2ccc(C(=O)N3Cc4cccn4Cc4ccccc43)c(Cl)c2)n1`, the Activity in the assay with Rattus norvegicus [1] was determined as 286%; in the assay with Rattus norvegicus [2] it was 74%. The pIC50 is 7.10 on Vasopressin V2 receptor [4] and 6.11 at Vasopressin V1a receptor [5]. Besides, at Vasopressin V2 receptor [6], the pEC50 is 9.13. The molecule further registered an ED50 with Rattus norvegicus [2] of 0.14 mg/kg.

Take `O=C(c1ccc(-n2ccc(-c3ccncc3)n2)cc1Br)N1Cc2cccnc2Nc2ccccc21`: the results for the Activity with Rattus norvegicus [1] and with Rattus norvegicus [2] were 11% and 24%, respectively. At Vasopressin V2 receptor [3], the inhibition worked out at 26%.

Take `Cc1ccn(-c2ccc(C(=O)N3Cc4cccnc4N(C)c4ccccc43)c(Cl)c2)n1`: the Activity in the assay on Rattus norvegicus [1] is 275%; with Rattus norvegicus [2], 71%. At Vasopressin V2 receptor [4], this molecule had a pIC50 of 6.32. At Vasopressin V1a receptor [7], the inhibition was found to be 20%.

As for `Cc1ccn(-c2ccc(C(=O)N3Cc4cccnc4N(C)c4ccccc43)c(C(F)(F)F)c2)n1`, the results for the Activity in the assay with Rattus norvegicus [1] and in the assay on Rattus norvegicus [2] were 198% and 72%, respectively. Moreover, the inhibition on Vasopressin V2 receptor [3] amounted to 10%; at Vasopressin V1a receptor [8], 32%.

For `Cc1ccn(-c2ccc(C(=O)N3Cc4cccnc4Nc4ccccc43)c(Cl)c2)n1`, the values for the Activity in the assay with Rattus norvegicus [1] and with Rattus norvegicus [2] were 172% and 80%, respectively. For the same molecule, on Vasopressin V2 receptor [4], the pIC50 was 7.04. Besides, on Vasopressin V1a receptor [7], the inhibition was determined as 38%.

As for `Cc1ccnn1-c1ccc(C(=O)N2Cc3cccnc3Nc3ccccc32)c(Cl)c1`, the Activity with Rattus norvegicus [1] turned out to be 189%; in the assay with Rattus norvegicus [2] it was 61%. Moreover, the pIC50 at Vasopressin V2 receptor [4] is 6.41.

As for `O=C(c1ccc(-n2ccc(C(F)(F)F)n2)cc1Cl)N1Cc2cccnc2Nc2ccccc21`, the Activity in the assay on Rattus norvegicus [1] was 162%; in the assay with Rattus norvegicus [2] it was 72%. For the same molecule, the inhibition on Vasopressin V2 receptor [3] stood at 13%.

On to `Cc1ccn(-c2ccc(C(=O)N3Cc4cccnc4Nc4ccccc43)c(F)c2)n1`, for which the Activity stood at 272% in the assay with Rattus norvegicus [1] and 59% in the assay on Rattus norvegicus [2]. For the same molecule, the pIC50 on Vasopressin V2 receptor [4] is 6.03.

Turning to `Cc1ccn(-c2cc(F)ccc2C(=O)N2Cc3cccnc3Nc3ccccc32)n1`, the Activity in the assay on Rattus norvegicus [1] turned out to be 177%; in the assay with Rattus norvegicus [2] it was 63%. Besides, the inhibition on Vasopressin V2 receptor [3] worked out at 5%.

Regarding `Cc1ccn(-c2ccc(C(=O)N3Cc4cccnc4Nc4ccccc43)c(C(F)(F)F)c2)n1`, the pIC50 against Oxytocin receptor was 5.90; at Vasopressin V2 receptor [4], 6.31; at Vasopressin V1a receptor [5], 5.23; against Vasopressin V1a receptor [9], under 4.52. Also, the Activity with Rattus norvegicus [1] is on record as 239%; in the assay with Rattus norvegicus [2], 87%. For the same molecule, the result in assay [10] and in assay [11] was inactive. The pEC50 at Vasopressin V2 receptor [6] was 8.78. In addition, the ED50 in the assay on Rattus norvegicus [2] is 0.1 mg/kg.

Turning to `O=C(c1ccc(-n2ccc(C(F)(F)F)n2)cc1C(F)(F)F)N1Cc2cccnc2Nc2ccccc21`, the results for the Activity with Rattus norvegicus [1] and in the assay with Rattus norvegicus [2] were 183% and 69%, respectively. For the same molecule, the inhibition on Vasopressin V2 receptor [3] is -7%.

Consider `Cc1ccn(-c2ccc(C(=O)N3Cc4cccnc4Nc4ccccc43)c(Br)c2)n1`, for which the values for the Activity in the assay on Rattus norvegicus [1] and in the assay on Rattus norvegicus [2] were 247% and 85%, respectively. At Vasopressin V2 receptor [4], this molecule had a pIC50 of 6.53. In addition, the inhibition at Vasopressin V1a receptor [7] worked out at 30%.

On to `Cc1ccnn1-c1ccc(C(=O)N2Cc3cccnc3Nc3ccccc32)c(C(F)(F)F)c1`, for which the results for the Activity in the assay with Rattus norvegicus [1] and in the assay with Rattus norvegicus [2] were 4% and 25%, respectively. Moreover, the pIC50 at Vasopressin V2 receptor [4] is 6.38. In addition, the inhibition on Vasopressin V1a receptor [12] was 11%.
